Source: the EternaBench riboswitch data

Test system: MS2 coat protein
Experiment: apparent Kd, MS2 coat protein; higher = weaker binding; RNA-MaP array; FMN 200 µM where present
How it was run: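 The apparent Kd comes from binding curves fitted cluster by cluster, filtered, and summarised as a median. Those curves followed SNAP-549-labelled MS2 coat protein from 0.7 or 1.5 nM, doubling to 3 µM, on Illumina sequencing-chip clusters where stalled E. coli RNA polymerase had transcribed the designs, without and then with constant ligand. The buffer was 100 mM Tris-HCl pH 7.5, 80 mM KCl, 4 mM MgCl2, BSA, DTT, yeast tRNA and Tween-20, and green signal was normalised to red-channel RNA signal and control-cluster median Fmax.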

[1] = designed as: OFF switch for flavin mononucleotide, no ligand
[2] = ligand present: flavin mononucleotide, designed as: OFF switch for flavin mononucleotide
[3] = designed as: ON switch for flavin mononucleotide, no ligand
[4] = ligand present: flavin mononucleotide, designed as: ON switch for flavin mononucleotide

Sequence | apparent Kd [1] [µM] | apparent Kd [2] [µM] | apparent Kd [3] [µM] | apparent Kd [4] [µM]
ACUAGAUGAGGAUAUGCAUAUUUUCGUGUUCUUCUAGAUUAACAUGAGGAUCACCCAUGUAGAAGGCGUCUGGU | 0.0307 | 0.062 | – | –
GGAGCCGGCCUAGGAUAUUUCAUAACAAAACAUGAGGAUCACCCAUGUAGGCCAGAAGGCCUUGGGAAGAAGGAGGUCGGCUCC | – | – | 0.0296 | 0.0117
UUAAAUCAUGUAGGAUAUGCAUGGCCAAGCUAGGCAGAAGGACAUGAGGAUCACCCAUGUUAUAGCUACCAAGUAAGGUGGCAA | 0.0329 | 0.279 | – | –
CAGAUCGAUGUGAGGAUAUCUGUGUUACCCUGUAAGGAGAAGGCACAUGAGGAUCACCCAUGUGAUUCGGUCCU | 0.0404 | 0.0363 | – | –
GUAGCUUUCCGAGGAUAUUCAUACCGGAAACGGACAUGAGGAUCACCCAUGUGGCGAAAGCCUUGGGAGAAGGCGGAAAGCUAC | – | – | 0.446 | 0.0234
CUCCUGUGAUUAGGAUAUGUGCGCACUGUGCUAGCAGAAGGGAUCACAUGAGGAUCACCCAUGUGAGUAGCUCACUGUAAAGGG | 0.111 | 0.107 | – | –
UGUUGUAUUACAGGAUAUCUAGUAUUUUAAUUUAGAGAAGGGUAUUCACAUGAGGAUCACCCAUGUAUAUACGAGGAAGUUGUG | – | – | 0.0513 | 0.0616
CGAAAUGAUAGAGGAUAUGUUUUACAUGAGGAUCACCCAUGUGUACAUGGAUUAAUAUAUAAGUAACAGAAGGCUAUUCAAUCG | 0.0186 | 0.0173 | – | –
CGCAAACUUGGGUUUAAUGGUGCAUAGGAUAUGCUUGUACAUGAGGAUCACCCAUGUACUAUUGUGCAGAAGGGUGCAUUUGCG | – | – | 0.00797 | 0.00577
GUAAAUCAUGUAGGAUAUGCAUGGCGAAGCUACGCAGAAGGACAUGAGGAUCACCCAUGUCUCUCCGUCUGCGUACAGACGGAG | 0.0274 | 0.188 | – | –
UUAGGUCGAAACAUGAGGAUCACCCAUGUGUUAUAAUUAAUAUAGGAUAUGUUUAUACUUUUUGGGCAGAAGGAUGAUAUUGCU | – | – | 0.0212 | 0.0179
GGGCUCGGUGUGAGGAUAUGCUCGGGUAAAUCUGGGUAGAAGGCACAUGAGGAUCACCCAUGUAAGCUGGGUCU | 0.0339 | 0.0339 | – | –
AAUAUAGAAGGAUAUGCAGCCGUGAGCCAUAGAGGAGACGAACAUGAGGAUCACCCAUGUAGAAGGUCUCGAUU | 0.0131 | 0.0124 | – | –
GAUGCACAUGAGAAGGCGAUCAUGAAACAUGAUCGAGGAUAUCAUGUAAACAUGAGGAUCACCCAUGUAUGGGAAAAGUGCAUC | – | – | 0.119 | 0.0121
CGAUAACCACAGAAGGCCCGGGACAUGAGGAUCACCCAUGUAGAAAGUGGGAGGAUAUGUGUACGCGGCAUGCUGACCUCGUGA | – | – | 0.21 | 0.0286
UUCUGUGUGUGCUAGAGCUGCACAUGAGGAUCACCCAUGUACAGAAGGUGGACGCACACUGUGGCCAAGGAUAUGUAACAUGUU | 0.00668 | 0.00715 | – | –
AAUAUAAGAGCUGGAAAUAACUCAACAUGAGGAUCACCCAUGUAGGAUAUCAGCACGAUAAGUGCUGAGAAGGACAUCCAGCUC | 0.0144 | 0.0146 | – | –
ACCGAUAGAGGAUAUACAGGUCGAUACAUGAGGAUCACCCAUGUUACCCUCGGUACACCCGUAGAAGGUUGUGGCU | 0.263 | 0.248 | – | –
AUUAAACAUGAGGAUCACCCAUGUCAACAAAGUCGAGGAUAUGGGCAAAUAAAAUAAGAACCAGAAGGCGACUAAU | – | – | 0.0227 | 0.016
CUUUUGUGAGGAUAUUAGUAGUAAAUAUAUAAAAUUACUACUGAGAAGGCACAUGAGGAUCACCCAUGUUCCUC | 0.0315 | 0.194 | – | –
UACAUGAGGAUCACCCAUGUUUUGUCGUGUAUGGUAUUUAUCUAGGAUAUCAAUCUAUUAAUUUAUGAGAAGGAGAAUAUUAAU | 0.0355 | 0.0397 | – | –
CAGCGCUGUCGAGAGGAUAUGCGGUGAUGGACAUGAGGAUCACCCAUGUAAGCGAUAGCAUUACGGCAGAAGGCUCUGCAGCUGC | – | – | 0.0251 | 0.0174
GGUCCAUUAUGAGGAUAUGGCACCUUAUUGGUGCCAGAAGGCAUGUGUAUUCACAUGAGGAUCACCCAUGUAAUAAAUUGGACC | – | – | 0.0872 | 0.02
ACACUGCGAGGAUAUACAUGAGGAUCACCCAUGUGUCGGCAGGUACGGUAGCACUAGUGUAGAAGGCGCAUUGG | 0.0246 | 0.042 | – | –

Sequence | apparent Kd [1] [µM] | apparent Kd [2] [µM] | apparent Kd [3] [µM] | apparent Kd [4] [µM]
GAAAAACAUGAGGAUCACCCAUGUGAGAAUAUGGGAGGAUAUUCAAAGACGAAAGUCAAAGAAGAAGGCCUAAAAG | – | – | 0.153 | 0.0374
CCAUGCGGAUGAGGAUAUUCAUCCAUGAGGAUAGAAGAAGGCGUACAUGAGGAUCACCCAUGUAUACACAUGAGGAUCCCUUAC | 0.462 | 0.42 | – | –
CGUCCACAUGAGGAUCACCCAUGUUAGGAUAUAAACGCCGUAGUCCAAGGACGGGCCUUUAGAAGGAGCGCGGG | 0.0139 | 0.0256 | – | –
CCUAAGGAGGUAGGAUAUAGUGUGGUGGCCGGGCUCCCACGGCGAGCGGCACUAGAAGGAUCGCUACAUGAGGAUCACCCAUGU | – | – | 0.0102 | 0.00971
GCACGGCAUGUAGGAUAUCGAGCGCCGGGCGCUCGAGAAGGACAUGAGGAUCACCCAUGUAUUCUGAGUGACAGAGUGCUGUGC | 0.019 | 0.0468 | – | –
AGAUCACAUGAGGAUCACCCAUGUGAGGAUAUGAUACUAUGUACUUCGGUACAUAGUAUCAGAAGGCAUGUGGA | 0.0567 | 0.109 | – | –
AUGCUAUACGAAGGAUAUGGUUACAUGAGGAUCACCCAUGUAAUUCUUGUGAUCUUGUUUAAGUUCCAGAAGGUCGUAUAGCUA | 0.0291 | 0.0882 | – | –
CAUGUCCUCACAGGAUAUGCAAUGUAUUUCAUUGCAGAAGGGUGAAUACAUGAGGAUCACCCAUGUGGACAUGAUAUAUUUAAU | – | – | 0.725 | 0.0778
GGAUCCUGGGUCAGGAUAUGCUGACAGCUUUGUCAGCAGAAGGGACAUGAGGAUCACCCAUGUGCUCGGUUUUG | 0.0101 | 0.0181 | – | –
GAAUUCGCAUGAGGAUAUGCACUCAUUUCAUGUGCAGAAGGUAUUUCAUUAGACAUGAGGAUCACCCAUGUAUUGGUCAAUAAC | – | – | 0.0191 | 0.0161
UCUCACUCAGGAUAUGAUGCGCAUGACAUGAGGAUCACCCAUGUGUGCAUGCCCUUUGCUUCAGAAGGGAGUGAGA | 0.019 | 0.0216 | – | –
ACCUGCCGUGGCACGGUAGUACCGGAGGAUAUCCGCGUCGGUCAUGACAUGAGGAUCACCCAUGUGGAGAAGGCUGGUUUGUCC | 0.0119 | 0.0248 | – | –
GAGUACAUCGGAGGAUAUCAUGUAAAUACAUGAGGAUCACCCAUGUCGAUGGAGACAUCGGAGAUUGAGAAGGCCGAUGUACCG | – | – | 0.18 | 0.00863
GGUCCAACAUGAGGAUAUGGCACCUUAUUGGUGCCAGAAGGCAUGUCUAUAGACAUGAGGAUCACCCAUGUAAUAAAUUGGACC | – | – | 0.689 | 0.0478
AUCGAACAUGAGGAUCACCCAUGUCAGUCGAACCAAGGAUAUGGGCAGGGUUCUCUUGCACCAGAAGGUGGCUAAA | – | – | 0.0569 | 0.0957
AGCGAGGUAGGAUAUACAUGAGGAUCACCCAUGUGCUUGCAUGGCGUGGAACGUCGAGGUAGAAGGGCCGCGCC | 0.0242 | 0.0357 | – | –
CGCUAAGAUGGGUCUAAUGGACCACAGGAUAUGCUUGUACAUGAGGAUCACCCAUGUAAUAUUGUGCAGAAGGGUGGAUUUGCG | – | – | 0.0189 | 0.00703
AUUUCGUCAGGAUAUCCUAGUAAUUGUUUCAUAUUUUCAUAGGAGAAGGGACAUGAGGAUCACCCAUGUUUGUC | 0.0255 | 0.0245 | – | –
AAUUAUUAUUGAGGAUAUCGUAUUGAAACAAUACGAGAAGGCGGGAUAAACAUGAGGAUCACCCAUGUGAGCCUGAUGCUUGUG | 0.0181 | 0.0165 | – | –
AGCUGGUGACAGCAAGAAACUUCACAUGAGGAUCACCCAUGUAGAAGGCUGUACGGUUACCGUACAGAGGAUAUACAUGAAAAG | 0.00949 | 0.0268 | – | –
ACCUCACAUGAGGAUCACCCAUGUCAGGAUAUACCCAAAGCUGCGAAAAUAUCCAGCUGUAGAAGGGACAGGCU | 0.0139 | 0.0161 | – | –
GGUAGAGACGUUAACAUGAGGAUCACCCAUGUCGAAGGAGAUGAGGAUAUCGUAUACGAUGUAUAUGAGAAGGCAUGGUCUGCC | – | – | 0.0244 | 0.0117
CACAAGAAAGUCGAACCGCUAUCUAGAAGGACAACAUGACAACAUGAGGAUCACCCAUGUCAUAUGUAGGAUAUGGAUGGUGGG | 0.00894 | 0.00914 | – | –
CUUAAACAUGAGGAUCACCCAUGUGAGGAUAUGAUGCGAAUAAAGAAAGAAGAAAGCAUCAGAAGGCACAUAUG | 0.0869 | 0.236 | – | –
